Results as given in ChEMBL document CHEMBL4732041, “Sulfonium-based liposome-encapsulated antibiotics deliver a synergistic antibacterial activity” (RSC Med Chem, 2021).
Values after ≈ are worked out from the molar mass of the structure shown.

Key:
[1] = tested on: Pseudomonas aeruginosa; experiment: Antibacterial activity against Pseudomonas aeruginosa MTCC 2488 incubated for 14 to 16 hrs by micro broth dilution method; assay type: functional; conditions: time 14-16 hrs
Method in brief: (§1)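 Broth microdilution. E. coli and P. aeruginosa grown in LB, S. aureus in BHI, to mid-log phase at 37 °C with shaking. Cells washed and resuspended in PBS, then exposed to graded compound concentrations at 10^6 CFU/mL at 37 °C for 14–16 h. OD600 read. MIC is the lowest concentration with no visible growth or OD close to the bacteria-free control. Repeated thrice at the MIC.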

[2] = tested on: Escherichia coli; experiment: Antibacterial activity against Escherichia coli MTCC 1687 incubated for 14 to 16 hrs by micro broth dilution method; assay type: functional; conditions: time 14-16 hrs; method in brief: as §1
[3] = tested on: Staphylococcus aureus; experiment: Antibacterial activity against methicillin resistant Staphylococcus aureus incubated for 14 to 16 hrs by micro broth dilution method; assay type: functional; conditions: time 14-16 hrs
Method in brief: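 MRSA grown in BHI broth at 37 °C with shaking to mid-log phase, harvested, PBS-washed and resuspended in PBS; 10^6 CFU mL−1 incubated with serially varied compound concentrations at 37 °C for 14–16 h; OD600 read. MIC is the lowest concentration with no visible growth or OD near the bacteria-free control; repeated thrice.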

[4] = tested on: Staphylococcus aureus; experiment: Antibacterial activity against Staphylococcus aureus MTCC 96 incubated for 14 to 16 hrs by micro broth dilution method; assay type: functional; conditions: time 14-16 hrs; method in brief: as §1
[5] = tested on: HaCaT; experiment: Cytotoxicity against human HaCaT cells after 24 hrs by MTT assay; assay type: cell-based
[6] = tested on: Escherichia coli; experiment: Synergistic antibacterial activity against Escherichia coli assessed as tetracyclin MIC encapsulated by compound; assay type: functional
Method in brief: (§2)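 Antibiotic-loaded liposomes (film hydrated with tetracycline or amoxicillin in PBS, freeze–thaw, vortexing, unloaded drug removed by centrifugation) tested by the same broth microdilution protocol: mid-log cells in PBS at 10^6 CFU/mL, 37 °C, 14–16 h, OD600.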

[7] = tested on: Staphylococcus aureus; experiment: Synergistic antibacterial activity against Staphylococcus aureus assessed as tetracyclin MIC encapsulated by compound; assay type: functional; method in brief: as §2
[8] = Solubility of compound in PBS at pH 7.4; assay type: physicochemical; conditions: buffer
[9] = tested on: Escherichia coli; experiment: Synergistic antibacterial activity against Escherichia coli assessed as amoxicillin MIC encapsulated by compound; assay type: functional; method in brief: as §2
[10] = tested on: Staphylococcus aureus; experiment: Synergistic antibacterial activity against Staphylococcus aureus assessed as amoxicillin MIC encapsulated by compound; assay type: functional; method in brief: as §2

Row | Compound | MIC [1] | MIC [2] | MIC [3] | MIC [4] | IC50 [5] | MIC [6] | MIC [7] | solubility [8] | MIC [9] | MIC [10]
1 | CN(C)[C@@H]1C(O)=C(C(N)=O)C(=O)[C@@]2(O)C(O)=C3C(=O)c4c(O)cccc4[C@@](C)(O)[C@H]3C[C@@H]12 [TETRACYCLINE] | 14 µM (≈ 6.22 µg/mL) | 8.5 µM (≈ 3.78 µg/mL) | > 100 µM | 4.2 µM (≈ 1.87 µg/mL) | 8 µM | 2 µM | 0.7 µM |  |  | 
2 | CCCCCCCCCCCCSCc1cc(CSCCCCCCCCCCCC)cc(Cn2cc(CS(=O)(=O)O)nn2)c1 | > 100 µM | > 100 µM | > 100 µM | > 100 µM |  |  |  |  |  | 
3 | CCSCc1cc(CSCC)cc(C[n+]2ccccc2)c1 | > 100 µM | > 100 µM | > 100 µM | > 100 µM |  |  |  |  |  | 
4 | CCCCCCCCCCCCSCc1cc(CN=[N+]=[N-])cc(CSCCCCCCCCCCCC)c1 | > 100 µM | > 100 µM | > 100 µM | > 100 µM |  |  |  |  |  | 
5 | CCCCCCCCCCCCSCc1cc(CSCCCCCCCCCCCC)cc(C[n+]2ccccc2)c1 | > 100 µM | > 100 µM | > 100 µM | > 100 µM |  |  |  |  |  | 
6 | CC[S+](C)Cc1cc(C[n+]2ccccc2)cc(C[S+](C)CC)c1.F[B-](F)(F)F.F[B-](F)(F)F.F[B-](F)(F)F (stereo not given) | > 100 µM | > 100 µM | > 100 µM | > 100 µM |  |  |  | Soluble |  | 
7 | CC1(C)S[C@@H]2[C@H](NC(=O)[C@H](N)c3ccc(O)cc3)C(=O)N2[C@H]1C(=O)O [AMOXICILLIN] | 4.3 µM (≈ 1.57 µg/mL) | 11 µM (≈ 4.02 µg/mL) | > 50 µM | 6.8 µM (≈ 2.48 µg/mL) | 29.4 µM |  |  |  | 1.7 µM | 1.2 µM
